The record followed here is ChEMBL document CHEMBL1268912, “Antidiabetic and antiobesity effects of Ampkinone (6f), a novel small molecule activator of AMP-activated protein kinase” (J Med Chem, 2010).

Each structure is given as a SMILES string. Calls of active or inactive are those of the source. The calls are words filed in the database; no cut-off is given here.

Assay [1] is described as follows: Activation of AMPK assessed as phosphorylation of T172 at 10 uM by Western blotting relative to control. The method, boiled down: (§1)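 L6 cells, serum-starved 6 h, treated with 10 μM for set times (10 min to 6 h). RIPA lysates (40 μg) run on SDS-PAGE and blotted to nitrocellulose. Blocked in TBS-Tween with 5% milk. Probed overnight at 4 °C with anti-ACC (pS79) or anti-AMPK (pT172) and the total-protein antibodies. HRP secondary antibody, ECL detection.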
For orientation: In western blotting, separated proteins are transferred to a membrane and probed.

Assay [2] can be described thus: Activation of ACC phosphorylation at S79 at 10 uM by Western blotting relative to control. In short, it runs like this: as §1
Assay [3] deals with Mus musculus. The assay is described as follows: Induction of AMPK phosphorylation in diet induced obese mouse liver at 10 mg/kg, sc qd by immunoblotting. Set-up: dose 10 mg/kg. The format is functional, organism-based. In short, it runs like this:
(§2)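 DIO mice were dosed 10 mg/kg/day sc in PEG400 or vehicle for 1 month, n = 7 per group, then fasted 24 h. Liver and muscle lysates were immunoblotted for phospho-AMPK/ACC and the total proteins.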

The test system of assay [4] is 3T3-L1. In words: Induction of ACC phosphorylation in mouse 3T3L1 cells after 1 hr.
Assay [5] deals with 3T3-L1. The assay is described as follows: Induction of AMPK phosphorylation in mouse 3T3L1 cells after 1 hr.
Assay [6] concerns the target T1, Serine/threonine-protein kinase STK11 (Homo sapiens) (UniProt Q15831).
T1 sequence (whole entry): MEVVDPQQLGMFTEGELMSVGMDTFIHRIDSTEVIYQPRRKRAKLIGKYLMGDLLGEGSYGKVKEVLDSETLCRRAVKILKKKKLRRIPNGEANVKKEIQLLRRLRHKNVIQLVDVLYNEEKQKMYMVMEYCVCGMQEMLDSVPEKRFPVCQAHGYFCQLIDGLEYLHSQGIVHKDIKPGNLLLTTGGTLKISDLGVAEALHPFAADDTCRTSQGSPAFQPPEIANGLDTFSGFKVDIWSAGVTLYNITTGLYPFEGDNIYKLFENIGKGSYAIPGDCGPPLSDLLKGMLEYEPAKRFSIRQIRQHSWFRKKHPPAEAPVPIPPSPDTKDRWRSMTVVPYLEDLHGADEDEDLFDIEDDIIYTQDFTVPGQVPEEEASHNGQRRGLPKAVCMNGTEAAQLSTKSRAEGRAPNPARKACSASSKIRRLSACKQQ
In words: Activation of LKB1 expressed in human HeLa cells assessed as increase in AMPK phosphorylation. The format is cell-based. The method, boiled down: (§3)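 HeLa cells lack endogenous LKB1. They were transfected for 24 h with HA-tagged LKB1 in pcDNA3.1 or mock-transfected. After 6 h serum starvation, cells were exposed to 10 μM for set times. Lysates were immunoblotted for AMPK (pT172), total AMPK and HA.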

Assay [7] relates to C2C12. The assay is described as follows: Increase in AMPK-mediated glucose uptake in mouse C2C12 cells assessed as increase in fluorescent intensity by confocal laser scanning microscopy. The format is cell-based. In short, it runs like this: (§4)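 C2C12 myocytes were differentiated in 2% horse serum, held in low-glucose serum-free medium for 4 h, then treated for 1 h in glucose-free DMEM at 10 μM. In the CLSM chamber at 37 °C, 5 μM Cy3-Glc-R was injected and images taken every 7 s to follow fluorescence uptake.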

The next assay relates to L6. In words: Induction of ACC phosphorylation in […] cells after 10 mins. The format is cell-based. In short, it runs like this: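 L6, C2C12 or 3T3-L1 cells, serum-starved 6 h, were treated for 1 h with graded concentrations (0–20 μM); L6 cells were also given a 10 μM time course. Lysates were immunoblotted for AMPK pT172, ACC pS79 and the total proteins, with ECL detection.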

Assay [8] has as its system C2C12. The assay is described as follows: Increase in AMPK-mediated glucose uptake in mouse C2C12 cells by confocal laser scanning microscopy. The format is cell-based. In short, it runs like this:
as §4

Assay [9] concerns Mus musculus. The assay is described as follows: Antidiabetic activity in diet induced obese mouse assessed as reduction in glucose level at 10 mg/kg, sc qd. The format is functional, organism-based. On the set-up: dose 10 mg/kg. In short, it runs like this: (§5)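 DIO mice were male C57BL/6J fed a 60%-fat diet from 4 weeks of age for 8 weeks. Dosed 10 mg/kg/day sc in PEG400 or vehicle for 1 month, n = 7 per group. Serum insulin was measured by mouse insulin ELISA and blood glucose by glucometer. Mean ± SD; Student's t test/ANOVA.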

Assay [10] deals with C2L12. In words: Induction of AMPK phosphorylation in mouse […] cells after 1 hr.
In assay [11] the test system is Mus musculus. The assay is described as follows: Induction of AMPK phosphorylation in diet induced obese mouse muscle at 10 mg/kg, sc qd by immunoblotting. The format is functional, organism-based. Set-up: dose 10 mg/kg. The method, boiled down: as §2
Another assay relates to L6 (Rattus norvegicus). In words: Increase in AMPK-mediated glucose uptake in rat L6 cells by confocal laser scanning microscopy in presence of compound C.
A short description of assay [12]: Induction of AMPK phosphorylation in […] cells […]. It is filed as cell-based. Particulars: L6, 10 min.
In assay [13] the test system is Mus musculus. The assay is described as follows: Antidiabetic activity in diet induced obese mouse assessed as reduction in insulin level at 10 mg/kg, sc qd. The format is functional, organism-based. On the set-up: dose 10 mg/kg. In short, it runs like this:
as §5

The subject of assay [14] is C2L12. The assay is described as follows: Induction of ACC phosphorylation in mouse […] cells after 1 hr.
Assay [15] relates to Mus musculus. The assay is described as follows: Antiobesity activity in diet induced obese mouse assessed as change in body weight at 10 mg/kg, sc qd. The format is functional, organism-based. Set-up: dose 10 mg/kg. The method, boiled down:
(§6)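 DIO C57BL/6J males (high-fat diet, 60% of calories from fat, for 8 weeks) were given 10 mg/kg/day sc in PEG400 or vehicle for 30 days, n = 7 per group. Body weight and food intake were recorded every 3 days.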

Assay [16] relates to Mus musculus. The assay is described as follows: Antiobesity activity in diet induced obese mouse assessed as change in food intake at 10 mg/kg, sc qd. On the set-up: dose 10 mg/kg. The format is functional, organism-based. In short, it runs like this: as §6
Assay [17] concerns the target AMP-activated protein kinase, AMPK (Homo sapiens) (UniProt P54646+O43741+P54619+Q9UGJ0+Q9Y478+Q13131+Q9UGI9). The assay is described as follows: Induction of AMPK phosphorylation in human HeLa cells. It is filed as cell-based. In short, it runs like this: as §3

`COc1ccc2c(c1O)OC(C)(C)c1c-2ccc2c1C(=O)NC2=O`: the Activity is 158% in [1] and 123% in assay [2].

`COc1ccc2c(c1O)OC(C)(C)c1c-2ccc2c1C(=O)N(Cc1ccccc1)C2=O`: the results for the Activity in assay [1] and in [2] were 165% and 194%, respectively.

On to `COc1ccc2c(c1O)OC(C)(C)c1c-2ccc2c1C(=O)N(c1cccc(-c3ccccc3)c1)C2=O`, for which the Activity in assay [1] turned out to be 175%; in assay [2], 201%.

Regarding `COc1ccc2c(c1)OC(C)(C)c1c-2ccc2c1C(=O)N(c1ccc(C(=O)c3ccccc3)cc1)C2=O`, the values for the Activity in assay [1] and in assay [2] were 159% and 154%, respectively.

Consider `COc1ccc2c(c1O)OC(C)(C)c1c-2ccc2c1C(=O)N(C)C2=O`, for which the figures for the Activity in [1] and in assay [2] were 205% and 145%, respectively.

Turning to `COc1ccc2c(c1O)OC(C)(C)c1c-2ccc2c1C(=O)N(c1ccc(C(C)=O)cc1)C2=O`, the values for the Activity in assay [1] and in assay [2] were 264% and 384%, respectively.

Consider `COc1ccc2c(c1O)OC1(CCCC1)c1c-2ccc2c1C(=O)N(c1ccc(C(=O)c3ccccc3)cc1)C2=O`, for which the results for the Activity in assay [1] and in [2] were 113% and 51%, respectively.

For the molecule `COc1ccc2c(c1O)OC(C)(C)c1c-2ccc2c1C(=O)N(c1ccc(-c3nc4ccccc4o3)cc1)C2=O`, the Activity in [1] was found to be 92%; in [2], 91%.

Regarding `CC1(C)Oc2cc(F)ccc2-c2ccc3c(c21)C(=O)N(c1ccc(C(=O)c2ccccc2)cc1)C3=O`, the Activity is 186% in assay [1] and 156% in assay [2].

Broadly, the EC50 is the concentration at which the effect is half-maximal. Read a low EC50 as greater potency. As for `COc1ccc2c(c1O)OC(C)(C)c1c-2ccc2c1C(=O)N(c1ccc(C(=O)c3ccccc3)cc1)C2=O` [AMPKINONE], the outcome (in the assay with Mus musculus [3]; in assay [6]; with C2C12 [7]; in the assay with L6; in the assay with Mus musculus [9]; in the assay on Mus musculus [11]) was Active. Further, the outcome (in the assay with Mus musculus [13]; in assay [17]) was Active. Also, the Activity result is “Dose-dependent effect” with 3T3-L1 [4]; “Dose-dependent effect” in the assay on 3T3-L1 [5]; “Dose-dependent effect” in the assay on C2L12 [10]; 322% in [1]; 295% in assay [2]; “Dose-dependent effect” in the assay with C2L12 [14]. In the assay with C2C12 [8], the fold change (FC) came out at 3.2. The result with L6 (Rattus norvegicus), in the assay on Mus musculus [15] and in the assay with Mus musculus [16] was inactive. Besides, in [12], the concentration giving a half-maximal response (EC50) was found to be 4.3 µM.

`COc1ccc2c(c1O)OC(C)(C)c1c-2ccc2c1C(=O)N(c1ccc(-c3ccccc3)cc1)C2=O`: the Activity in assay [1] amounted to 160%; in assay [2], 114%.

For `COc1ccc2c(c1O)OC(C)(C)c1c-2ccc2c1C(=O)N(c1ccc(Cc3ccccc3)cc1)C2=O`, the Activity in assay [1] was found to be 169%; in [2], 129%.

As for `COc1ccc2c(c1O)OC(C)(C)c1c-2ccc2c1C(=O)N(c1ccc3c(c1)-c1ccccc1C3=O)C2=O`, the Activity came to 249% in [1] and 154% in [2].

As for `CC1(C)Oc2ccccc2-c2ccc3c(c21)C(=O)N(c1ccc(C(=O)c2ccccc2)cc1)C3=O`, the Activity turned out to be 203% in assay [1] and 92% in [2].

In the case of `COc1ccc2c(c1O)OC(C)(C)c1c-2ccc2c1C(=O)N(c1ccccc1)C2=O`, the Activity in assay [1] amounted to 273%; in assay [2] it was 254%.
